In ChEMBL document CHEMBL1142298, “Synthesis and dopamine receptor affinities of N-alkyl-11-hydroxy-2-methoxynoraporphines: N-alkyl substituents determine D1 versus D2 receptor selectivity” (J Med Chem, 2008):

How the values were obtained:
D(2) dopamine receptor = D(2) dopamine receptor (Rattus norvegicus, UniProt P61169); test: Displacement of [3H]neomonapride from dopamine D2 receptor in rat striatum
Summary of the method: (§1)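 Competitive radioligand binding on membrane homogenates prepared from rat striatum tissue, following a previously published procedure.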

D(1A) dopamine receptor = D(1A) dopamine receptor (Rattus norvegicus, UniProt P18901); test: Displacement of [3H]SCH-23390 from dopamine D1 receptor in rat striatum; summary of the method: as §1
Rattus norvegicus = organism: Rattus norvegicus; test: Selectivity ratio of rat dopamine D2 receptor to rat dopamine D1 receptor

D(2) dopamine receptor, sequence (P61169 whole entry): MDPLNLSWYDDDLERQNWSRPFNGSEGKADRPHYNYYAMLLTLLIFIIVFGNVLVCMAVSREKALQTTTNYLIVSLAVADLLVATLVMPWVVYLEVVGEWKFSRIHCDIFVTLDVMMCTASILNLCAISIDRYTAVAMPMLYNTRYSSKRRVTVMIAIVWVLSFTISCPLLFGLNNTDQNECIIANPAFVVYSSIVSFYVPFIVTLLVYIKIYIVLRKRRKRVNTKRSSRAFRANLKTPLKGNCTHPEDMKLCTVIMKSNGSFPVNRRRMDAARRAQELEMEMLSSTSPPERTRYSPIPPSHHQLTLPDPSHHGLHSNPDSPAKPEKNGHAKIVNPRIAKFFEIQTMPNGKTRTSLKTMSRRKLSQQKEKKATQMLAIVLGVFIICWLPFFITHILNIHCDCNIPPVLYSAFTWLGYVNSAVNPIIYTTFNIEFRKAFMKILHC
D(1A) dopamine receptor, sequence (P18901 whole entry): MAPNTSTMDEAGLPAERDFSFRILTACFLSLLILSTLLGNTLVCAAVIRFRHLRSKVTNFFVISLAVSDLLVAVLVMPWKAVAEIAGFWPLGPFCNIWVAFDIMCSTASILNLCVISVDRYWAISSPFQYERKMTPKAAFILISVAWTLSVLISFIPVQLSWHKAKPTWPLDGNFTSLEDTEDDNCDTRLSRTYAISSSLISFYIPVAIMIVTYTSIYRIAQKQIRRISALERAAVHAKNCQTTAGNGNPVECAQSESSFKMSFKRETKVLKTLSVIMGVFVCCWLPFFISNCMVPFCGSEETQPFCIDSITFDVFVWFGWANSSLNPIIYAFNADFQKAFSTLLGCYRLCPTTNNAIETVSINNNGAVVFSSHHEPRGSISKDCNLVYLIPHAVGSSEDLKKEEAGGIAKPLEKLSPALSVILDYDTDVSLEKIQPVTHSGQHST

SMILES	Ki (D(2) dopamine receptor) [nM]	Ki (D(1A) dopamine receptor) [nM]	Ratio Ki (Rattus norvegicus)
COc1cc2c3c(c1)-c1c(O)cccc1C[C@H]3N(C)CC2	235	46	0.19
CCCCN1CCc2cc(OC)cc3c2[C@H]1Cc1cccc(O)c1-3	> 10000	> 10000	
COc1cc2c3c(c1)-c1c(ccc(O)c1O)C[C@H]3N(C)CC2	3.5	> 10000	> 2860
CCN1CCc2cc(OC)cc3c2[C@H]1Cc1cccc(O)c1-3	28	130	4.6
CCCN1CCc2cc(OC)cc3c2[C@H]1Cc1ccc(O)c(O)c1-3	1.3	6450	4860
CN1CCc2cccc3c2[C@H]1Cc1cccc(O)c1-3	108	26.5	0.24
